Experimental data: PubChem BioAssay AID871 (The Scripps Research Institute Molecular Screening Center, 2007)
In all, about 190,000 compounds went through this assay and about 1,800 (0.95%) were called active.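 Rule for the calls: active = activation above the screen-wide mean of compound activation plus 3 SD (cut at about 130% in these data); inactive = the rest.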 The full list was thinned out, with actives kept by preference.

test: enhancers of STAT3 transcriptional signaling – U3A cells, luciferase, luminescence, MLSCN library, primary screen (AID 871); conditions: IL-6 STAT3-luciferase reporter, at 5.6 µM, hits give high values, 100% = signal with IL-6 EC80 alone;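 note: 0% = background luminescence of wells with medium and substrate only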
Method in brief: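 system = STAT3-luciferase reporter U3A cells | reagent = IL-6 stimulus at 33 ng/mL final | timing = 1 h compound pre-exposure, 6 h IL-6 stimulation, 37 °C | measured by = luminescence | evaluation = % activation versus median of IL-6-stimulated wells | control set = IL-6-only wells as 100% reference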

SMILES	activation (% of control)
CCCS(=O)(=O)Nc1c(C(=O)O)[nH]c2ccccc12	184% (active)
COc1ccccc1CCNC(=O)CSc1nnc2ccc(-c3cccnc3)nn12	101% (inactive)
Cc1cccc(C(=O)Nc2nnc(Cc3c[nH]c4ccccc34)s2)c1	157% (active)
Cc1cc(C)c(C#N)c(SCC(=O)Nc2ccccc2)n1	85.2% (inactive)
Cc1ccc(-c2csc(NNC(=O)c3ccccc3)n2)cc1	101% (inactive)
COc1ccc2nc(/N=C(\N)NC(=O)Nc3ccccc3)nc(C)c2c1	100% (inactive)
Cc1c(-c2ccccc2)n[nH]c1C(=O)N=Nc1c(O)[nH]c2ccccc12	84.5% (inactive)
CCNC(=O)COC(=O)CCNC(=O)c1cccc(C)c1	102% (inactive)
CCNCc1cc2cc(C)ccc2[nH]c1=O	139% (active)
COc1ccccc1N1CCN(C(=O)CSc2nnc(-c3ccoc3C)o2)CC1	93.7% (inactive)
COc1cccc(/C=C(/CC(=O)Nc2ccc(N3CCOCC3)cc2)c2nc3ccccc3s2)c1	143% (active)
Cc1cccc2c(=O)n3c(nc12)CCCCC3	102% (inactive)
CN(C)S(=O)(=O)c1cc(NC(=O)CN2C(=O)NC3(CCCc4ccccc43)C2=O)ccc1Cl (stereo not drawn)	105% (inactive)
Cc1cccc(Nc2nc3c(S(=O)(=O)c4ccccc4)nnn3c3ccccc23)c1C	105% (inactive)
CCC(CC)NC(=O)CSc1nnc(-c2c[nH]c3ccccc23)o1	90.9% (inactive)
O=C(/C=C/c1ccc(F)cc1)NCCNC(=O)/C=C/c1ccc(F)cc1	95% (inactive)
COc1ccc(C2c3[nH]c4ccccc4c3CCN2CCCn2cccn2)cc1C (stereo not drawn)	148% (active)
COc1ccc(Cc2nnc(NC(=O)c3cc(OC)c(OC)c(OC)c3)s2)cc1OC	91.5% (inactive)
CCCC1OC23CCCCC2C(C#N)(C#N)C1(C#N)C(=N)O3 (stereo not drawn)	104% (inactive)
N#CCSc1nn(-c2ccc(F)cc2)c(=S)s1	103% (inactive)
O=C(CCNC(=O)c1ccc([N+](=O)[O-])cc1)Nc1ccccc1N1CCOCC1	104% (inactive)
CCN(CC)P(=O)(Nc1ccc(SC(F)F)cc1)c1ccc(N(C)C)cc1NC(=O)c1ccco1 (stereo not drawn)	131% (inactive)
CC(=O)OCc1cc2cc(C)ccc2[nH]c1=O	103% (inactive)
Cc1ccc(N=Nc2c(C)[nH]n(-c3ccccc3)c2=O)cc1	147% (active)
CCC(=O)N(Cc1ccccc1)c1ccccn1	101% (inactive)

SMILES	activation (% of control)
CC(=O)Nc1ccc(Nc2nc3c(S(=O)(=O)c4ccc(C)c(C)c4)nnn3c3ccccc23)cc1	95.2% (inactive)
CCOC(=O)CC(=O)CSc1nc(-c2ccccc2)cc(-c2ccc(Cl)cc2)c1C#N	98.1% (inactive)
Cc1ccc(OCC(=O)N/N=C\c2ccco2)c(C)c1	92.2% (inactive)
CCn1c(SCC(=O)N/N=C/C=C/c2ccccc2[N+](=O)[O-])nnc1-c1ccccc1	138% (active)
COCCCNc1nc2c(-c3cccc(C(F)(F)F)c3)nnn2c2ccccc12	147% (active)
Cc1ccc(NC(=O)CN2CCc3ccccc3C2)cc1	99.5% (inactive)
Cc1cccc(NC(=S)Nc2ccc(Cl)c(Cl)c2)c1	92.4% (inactive)
COc1ccc(C(CC(=O)c2ccccc2)S(=O)(=O)c2ccccc2)cc1 (stereo not drawn)	110% (inactive)
COc1ccc(NC(=O)C(Br)C(C)C)cc1 (stereo not drawn)	101% (inactive)
O=C(/C=C/c1ccccc1[N+](=O)[O-])NCC1CCCO1 (stereo not drawn)	97.5% (inactive)
CCOc1cc(N2CCOCC2)c(OCC)cc1NC(=O)c1cc(C)nc2ccccc12	93.6% (inactive)
CCOC(=O)c1c(-c2cccc(C)c2)csc1NC(=O)c1c(-c2ccccc2)noc1C	137% (active)
O=C(CN1C(=O)CC(c2ccccc2)S(=O)(=O)c2ccccc21)NC1CCCC1 (stereo not drawn)	101% (inactive)
Cc1cc(C(=O)NNC(=S)Nc2ccccc2C)cs1	100% (inactive)
Cc1nnc(SCc2cccc(Cl)c2)n(N)c1=O	88.9% (inactive)
O=C(Cc1c[nH]c2ccccc12)OCCOC(=O)Cc1c[nH]c2ccccc12	136% (active)
COc1cccc(-n2cc3c(c2-c2ccccc2)c(=O)n(C)c(=O)n3C)c1	110% (inactive)
CCN=c1sc(C(=O)Nc2ccccc2)c(C)n1CC	84.4% (inactive)
Fc1ccc2nc(Nc3nc4c(s3)CCCC4)sc2c1	147% (active)
COc1ccc2nc(Nc3nc4cc5c(cc4s3)OCCO5)sc2c1	93.3% (inactive)
COc1ccc(-c2c3c(=O)n(C)c(=O)n(C)c3cn2-c2cccc(OC)c2)cc1	154% (active)
COc1ccc(OC)c2c1sc(=NC(=O)CN1C(=O)CCC1=O)n2C	101% (inactive)
c1ccc(-c2cn3cccnc3n2)cc1	91.9% (inactive)
O=C(COC(=O)c1ccncc1)c1ccccc1	97.1% (inactive)
Cc1c(Cl)cnc(NC(=O)COC(=O)c2ccc(S(=O)(=O)NCc3ccco3)cc2)c1Cl	103% (inactive)

SMILES	activation (% of control)
N#Cc1ncc(C(F)(F)F)cc1Oc1cccnc1	107% (inactive)
Cc1nn(CC2CC2)c(=O)n1N(C)c1ncc(C(F)(F)F)cc1Cl	99.4% (inactive)
CNc1nc(Nc2ccc(C)c(Cl)c2)nc(N)c1[N+](=O)[O-]	132% (inactive)
CN(C)C(=O)c1ccc2c(c1)C1C3CCC(C3)C1C(c1ccccc1)N2 (stereo not drawn)	91.5% (inactive)
COc1ccc(C)cc1NC(=O)c1[nH]c(C)c(C(C)=O)c1C	147% (active)
COc1ccc(CC(=O)N[C@@H](CCSC)c2nc3ccccc3[nH]2)cc1	96.5% (inactive)
COc1cc(NC(=O)COc2ccccc2Cl)ccc1NC(=O)C(C)C	84.8% (inactive)
O=C(Nc1cc(C(F)(F)F)ccc1Cl)c1cc(C2CC2)on1	150% (active)
CCOC(=O)C1(Cc2cccc(OC)c2)CCN(C(C)COC)CC1 (stereo not drawn)	108% (inactive)
CCc1nnc(NC(=O)[C@@H](NC(=O)c2cccc(C)c2)C(C)C)s1	101% (inactive)
COc1cccc(-n2cc(C(=O)O)c3ccccc3c2=O)c1	98.5% (inactive)
COc1cccc(-n2c(=S)[nH]c3c(oc4ccccc43)c2=O)c1	136% (active)
COC(=O)c1[nH]c2ccc(Br)cc2c1NC(=O)Oc1ccccc1	102% (inactive)
CC(=O)Nc1ccc(S(=O)(=O)N2CCN(c3ccc([N+](=O)[O-])c(NCCN4CCOCC4)c3)CC2)cc1	104% (inactive)
CCC(C)NC(=O)CN(C1CCCCC1)S(C)(=O)=O (stereo not drawn)	105% (inactive)
Cc1cc(OC(=O)c2ccccc2)c([N+](=O)[O-])c(=O)[nH]1	106% (inactive)
COc1ccc(NC(=O)ON=C2c3ccccc3-c3ccccc32)cc1	152% (active)
CSCCC(Nc1nc2ccccc2s1)C(=O)O (stereo not drawn)	99.7% (inactive)
CSc1nc2sc3c(c2c(=O)[nH]1)CCc1ccccc1-3	136% (active)
O=C(NC1CCCCC1)N1CCc2[nH]c3ccccc3c2C1	96% (inactive)
COc1ccc(C(=O)NC(Cc2ccc(OC(=O)c3ccc(OC)cc3)cc2)C(=O)O)cc1 (stereo not drawn)	100% (inactive)
COC(=O)Cc1c(O)ccn(Cc2cccc(C(F)(F)F)c2)c1=O	99.8% (inactive)
CSCCC(NC(=O)COc1ccccc1)C(=O)OCC(=O)c1cc2ccccc2o1 (stereo not drawn)	116% (inactive)
Clc1ccc(-c2nc3ccccn3c2CN2CCSCC2)cc1	99.3% (inactive)
Cc1cccnc1NC(=O)CSc1nnc(COc2ccc(C(C)C)cc2)n1C	98.9% (inactive)

SMILES	activation (% of control)
COc1ccccc1-c1nnc(SCC(=O)N2CC(C)CC(C)C2)o1 (stereo not drawn)	138% (active)
CN(NC(=O)c1ccccc1)c1nc2ccccc2nc1C(F)(F)F	96% (inactive)
Cc1c(C(=O)Nc2cccc(Cl)c2)cn2c(nc3ccccc32)c1C#N	94.7% (inactive)
COC(=O)c1ccc(NC(=S)NN2CCOCC2)cc1	109% (inactive)
COc1ccc(COC(=O)N/N=C(\C)CC(=O)Nc2ccc(Cl)cc2)cc1	101% (inactive)
COCc1ccc(C(=O)N2CCc3c([nH]c4ccccc34)C2c2ccccn2)s1 (stereo not drawn)	96.9% (inactive)
CCCS(=O)(=O)N1CCC(CCOc2ccccc2)(C(=O)OCC)CC1	95.8% (inactive)
O=C1CCCN1CCCNc1ncnc2c1[nH]c1ccccc12	151% (active)
Fc1ccc(COc2cccc(-c3n[nH]c(=S)o3)c2)cc1	102% (inactive)
COc1cccc2sc(NNC(=O)c3nc4ccccc4s3)nc12	120% (inactive)
CN(NC(=O)c1ccccc1F)c1nc(C(F)(F)F)nc2ccccc12	115% (inactive)
COc1ccc(CCn2c(=N)c(C(=O)NCc3ccco3)cc3c(=O)n4cccc(C)c4nc32)cc1	94.5% (inactive)
COc1cc2c(cc1/C=C1/NC(=O)N(c3ccccc3)C1=O)OCO2	88.5% (inactive)
Cc1nn(Cc2ccc(Cl)c(Cl)c2)c(C)c1NC(=O)c1cc(C2CC2)on1	92.8% (inactive)
S=C(NCCc1ccccc1)N1CCn2cccc2C1c1ccncc1 (stereo not drawn)	103% (inactive)
S=c1[nH]nc(-c2cccs2)n1/N=C/c1cccs1	109% (inactive)
Cn1c(=O)c2cc(S(=O)(=O)NCCC(=O)Nc3ccc(F)cc3F)ccc2n(C)c1=O	109% (inactive)
CCn1cc(C(=O)NCCCN2CCCCCC2)c(=O)c2cc(S(=O)(=O)N3CCc4ccccc4C3)ccc21	108% (inactive)
CCOc1ccc2c(=O)c(-c3ccc4c(c3)OCCCO4)c(C)oc2c1	98.4% (inactive)
CC(=O)c1c(C)[nH]c(C(=O)NCc2ccc(C)cc2)c1C	92.2% (inactive)
OC(COc1cccc(OCC(O)CN2CCCC2)c1)CN1CCCC1 (stereo not drawn)	101% (inactive)
Cc1cc(Cl)ccc1NC(=S)NCCCN1CCCC1=O	98.6% (inactive)
C=CCn1c(C)cc(C2=NNC(=NCC)SC2)c1C	8.94% (inactive)
